The test system of experiment [1] is Trypanosoma brucei rhodesiense. The experiment can be described thus: Antitrypanosomal activity against Trypanosoma brucei rhodesiense infected in vervet monkey assessed as body weight change at 10 mg/kg, po administered on day 28 post infection for 10 days. The format is functional. The essentials:
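Body weight change is given as percent of the mean preinfection weight (n=3 per group). It was recorded at day 0 p.t., day 28 p.t. and end point. Oral gavage was once daily: 5 days from day 7 p.i., or 10 days from day 28 p.i.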

Experiment [2] has as its system Trypanosoma brucei rhodesiense. The experiment is described as follows: Antitrypanosomal activity against Trypanosoma brucei rhodesiense infected in vervet monkey assessed as body weight change at 10 mg/kg, po administered on day 14 post infection for 5 days measured on day 28 post treatment. The format is functional.
Experiment [3] concerns Trypanosoma brucei rhodesiense. The experiment can be described thus: Antitrypanosomal activity against Trypanosoma brucei rhodesiense infected in vervet monkey 471 assessed as time to detect parasitemia in wet films of blood at 10 mg/kg, po administered on day 14 post infection for 5 days by hematocrit centrifugation technique.
Experiment [4] concerns Trypanosoma brucei rhodesiense. The experiment is described as follows: Antitrypanosomal activity against Trypanosoma brucei rhodesiense infected in vervet monkey 485 assessed as time to detect CSF parasitosis at 1 mg/kg, po administered on day 7 post infection for 5 days measured after 7 to 14 days. The format is functional. The essentials:
(§1)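 Trypanosomes and white cells in free-flowing CSF were counted by hemocytometer. Negative CSF was centrifuged and re-examined. Samples still negative were inoculated at 0.2 ml intraperitoneally into two mice each. Drug was given once daily by oral gavage: 5 days from day 7 p.i., or 10 days from day 28 p.i.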

The subject of experiment [5] is Trypanosoma brucei rhodesiense. The experiment can be described thus: Antitrypanosomal activity against Trypanosoma brucei rhodesiense infected in vervet monkey 485 assessed as time to detect parasitemia in wet films of blood at 1 mg/kg, po administered on day 7 post infection for 5 days by hematocrit centrifugation technique. Type of experiment: functional. The method, boiled down: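 Parasitemia was monitored from 3 days p.i. in ear-prick or inguinal venous blood. Methods were wet-film microscopy (detection limit 10^5 trypanosomes/ml) and hematocrit centrifugation technique (detection limit 10^3 trypanosomes/ml). Drug was given once daily by oral gavage: 5 days from day 7 p.i., or 10 days from day 28 p.i.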

In experiment [6] the test system is Trypanosoma brucei rhodesiense. The experiment can be described thus: Antitrypanosomal activity against Trypanosoma brucei rhodesiense infected in vervet monkey 411 assessed as cure from infection at 3 mg/kg, po administered on day 7 post infection for 5 days. The format is functional, organism-based. More on the design: dose 3 mg/kg. The method, boiled down: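 Vervet monkeys (n=3 per group), infected with T. b. rhodesiense KETRI 2537. Dosed by oral gavage with a suspension once daily for 5 consecutive days from day 7 p.i. Cure meant no trypanosomes over 180 days p.t. in blood (wet film, HCT) or CSF (hemocytometer, centrifugation), with mouse subinoculation of negative samples.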

Experiment [7] relates to Trypanosoma brucei rhodesiense. The experiment is described as follows: Antitrypanosomal activity against Trypanosoma brucei rhodesiense infected in vervet monkey assessed as change in packed cell volume at 3 mg/kg, po administered on day 7 post infection for 5 days measured on day 28 post treatment. The format is functional. The method, boiled down:
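Vervet monkeys, three per group, were infected intravenously with T. b. rhodesiense KETRI 2537. From day 7 p.i., a drug suspension was given by oral gavage once daily for 5 consecutive days. Packed cell volume was expressed as % change from the group's mean preinfection value. PCV was read at day 0 p.t., day 28 p.t. and endpoint, with follow-up to 180 days p.t.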

Experiment [8] deals with Trypanosoma brucei rhodesiense. The experiment is described as follows: Antitrypanosomal activity against Trypanosoma brucei rhodesiense infected in vervet monkey 490 assessed as time to detect CSF parasitosis at 10 mg/kg, po administered on day 28 post infection for 10 days measured after 14 to 21 days by microscopy. The format is functional. The essentials:
as §1

Activity calls are given as the source filed them. The calls are words filed in the database; no cut-off is given here.

For the compound `CONC(=N)c1ccc(-c2ccc(-c3ccc(C(=N)NOC)cc3)o2)cc1` [PAFURAMIDINE], the Activity in experiment [1] is -10.5%; in experiment [2] it was -5.2%; in experiment [7], -2.9%. Moreover, the Time in experiment [3] came to 87 days; in experiment [4], 14 days; in experiment [5], 3 days; in experiment [8], 42 days. Besides, the Time entry in experiment [6] is “Active”.

For the origin of these results see ChEMBL document CHEMBL1649125, “Efficacy of the novel diamidine compound 2,5-Bis(4-amidinophenyl)- furan-bis-O-Methlylamidoxime (Pafuramidine, DB289) against Trypanosoma brucei rhodesiense infection in vervet monkeys after oral administration” (2009).
